Among all 65,000 compounds or so, about 1,200 (1.8%) were called active.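 The calls were made as follows: active = activation above the mean activation of all tested compounds plus 3 SD (cut at about 50% in these data); inactive = the rest.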 Only a selection was taken, and actives are over-represented in it overall.

Sequence of Steroidogenic factor 1 (Homo sapiens) (Q13285 whole entry, looked up, the tested form may be a part): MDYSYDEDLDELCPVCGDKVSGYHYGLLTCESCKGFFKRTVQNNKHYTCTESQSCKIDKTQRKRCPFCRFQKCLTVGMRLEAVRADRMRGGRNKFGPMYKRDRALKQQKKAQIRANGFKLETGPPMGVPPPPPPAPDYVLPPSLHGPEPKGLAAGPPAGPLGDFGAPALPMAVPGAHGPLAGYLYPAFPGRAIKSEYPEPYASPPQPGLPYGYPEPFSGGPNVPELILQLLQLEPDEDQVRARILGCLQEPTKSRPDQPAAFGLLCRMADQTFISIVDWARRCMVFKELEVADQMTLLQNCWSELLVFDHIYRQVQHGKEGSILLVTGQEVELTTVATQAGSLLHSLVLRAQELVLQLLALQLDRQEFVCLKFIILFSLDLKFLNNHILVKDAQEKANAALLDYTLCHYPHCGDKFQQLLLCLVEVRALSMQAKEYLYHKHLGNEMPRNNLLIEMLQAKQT

For the experiment, the target named is Steroidogenic factor 1 (Homo sapiens) (UniProt Q13285). In words: SF-1 ligand-binding domain transactivation enhancers – cell-based, CHO-K1, Gal4-SF-1 LBD, luciferase luminescence, primary screen (AID 522). To be noted: CHO-K1 Gal4-SF-1 LBD luciferase reporter; at 10 µM; hits give high values; % increase over DMSO SF-1-specific signal. In short, it runs like this:
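Material: CHO-K1 cells with Gal4–hSF-1 LBD chimera plus Gal4-driven luciferase / Input: 4,000 CHO-K1 cells per well / Incubation: compound exposure 20 h at 37 °C / Signal: luminescence read 15 min after SteadyLite luciferase reagent, after room-temperature equilibration / Read-out: percent activation versus DMSO / Benchmarks: DMSO negative control and −SF1 background wells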
In general terms: In a reporter assay the amount or activity of a reporter protein is the signal.
As to `OC(COc1ccc2ccccc2c1)CN1CCOCC1` (stereo not drawn), the activation is 39.4% (inactive).
Turning to `O=C(Cn1c(=O)sc2ccccc21)Nc1ccc2c(c1)OCCO2`, the activation was -9.9% (inactive).
`CCC(=O)Nc1cccc(NC(=O)c2cccnc2)c1`: the activation is -0.4% (inactive).
Turning to `C=CCNC(=O)c1ccc(C)c(Br)c1`, the activation is -12.1% (inactive).
Take `Cc1cc(NC(=O)c2cnn3cccnc23)n(-c2ccccc2)n1`: the activation was 2.1% (inactive).
Regarding `CC(=O)OC(C(=O)NC1CCCCC1)c1ccccc1` (stereo not drawn), the activation is -11.8% (inactive).
The value for `CCN1C(=O)/C(=C2\SC(N3CCCCC3)=NC2=O)c2ccccc21` was 53.9% (active).
For `CCCCOC(=O)c1[nH]c(C)c(C(=O)OC)c1C`, the activation is 77.7% (active).
In the case of `CC(C)C(NC(=O)OCc1ccccc1)C(=O)OCC(=O)N1C(C)CCCC1C` (stereo not drawn), the activation is -2.9% (inactive).
`CCOC(=O)c1cc(C)sc1NC(=O)C1CCC1`: the activation is 9.7% (inactive).
As to `CC(=NCC1CCCO1)c1c(O)[nH]c(=O)[nH]c1=O` (stereo not drawn), the activation was 12.9% (inactive).
Consider `O=C(OCC(=O)N1CCCC1)c1ccco1`, for which the activation was 14.1% (inactive).
The value for `COc1ccc(-c2noc(-c3cccc(OC)c3OC)n2)cc1OC` was 100% (active); that for `CCn1c(SCC(=O)Nc2nc3ccc(OC)cc3s2)nnc1-c1ccoc1C` was 13.2% (inactive).
For the compound `COc1ccc(C(=O)Nc2ccc(S(=O)(=O)Nc3onc(C)c3C)cc2)cc1OC`, the activation was -3.3% (inactive).
For `CN(C(=O)COc1ccccc1)c1nnc(-c2ccncc2)s1`, the activation was -6.7% (inactive).
As to `CCOc1cccc(C(=O)Nc2cccnc2)c1`, the activation is 6.8% (inactive).
Regarding `COc1cccc(-n2cc3c(c2-c2ccccc2)c(=O)n(C)c(=O)n3C)c1`, the activation is -21.1% (inactive).
With `COc1ccccc1CNC(=O)CCn1c(=O)sc2ccccc21`, the activation is -21.4% (inactive).
With `O=C(Nc1cccc(-c2nnc(-c3ccccc3)o2)c1)C1CCCO1` (stereo not drawn), the activation is 65.8% (active).
As to `CCOC(=O)N1CCN(C(=O)C2CC(c3ccc(F)cc3)=NO2)CC1` (stereo not drawn), the activation is -7.2% (inactive).
For `COc1ccccc1N1CCN(C(=O)c2cc(-c3ccc(Br)cc3)on2)CC1`, the activation is 3.2% (inactive).
In the case of `Cc1cc(C)nc(N2CCN(c3ncnc4c3oc3ccccc34)CC2)n1`, the activation was -8.8% (inactive).
Regarding `CCCCCCOC(=O)NCC(O)c1ccccc1` (stereo not drawn), the activation was 52.5% (active).
The value for `CC(Cc1cccs1)NC(=O)NC1CCCCC1` (stereo not drawn) was 41.1% (inactive); that for `Cc1cccc(-n2c(N)c(C(=O)N3CCN(C)CC3)sc2=S)c1` was 3.5% (inactive); that for `Cc1ccc(OCC(=O)Nc2ccc(-c3nnc(-c4ccco4)o3)cc2)cc1` was 65.5% (active).
Take `CC(C)NC(=O)CCCn1c(=S)[nH]c2cc3c(cc2c1=O)OCO3`: the activation is 2.9% (inactive).
Consider `COc1ccccc1NC(=O)CSc1nnc(-c2ccoc2C)n1CCc1ccccc1`, for which the activation was -3.3% (inactive).
The value for `CCCC(=O)N=c1sc2cccc(F)c2n1C` was 17.9% (inactive); that for `Cc1ccc(C)c2[nH]c(=O)c(CCNC(=O)CC(C)C)cc12` was -11.8% (inactive).
As for `CCOc1ccc(-c2nnc(-c3ccco3)o2)cc1`, the activation is -48% (inactive).
The value for `CCc1nc(Nc2ccc3nccnc3c2)c2oc3ccccc3c2n1` was 50.3% (active); that for `COc1ccc(NC(=O)CSc2nnc(-c3cccs3)n2Cc2ccco2)cc1OC` was -6% (inactive); that for `CCCCOc1ccc(-c2nnc(-c3ccco3)o2)cc1` was 23.6% (inactive).
For the compound `O=C(c1cccc(C(=O)N2CCc3ccccc32)n1)N1CCc2ccccc21`, the activation is -0.8% (inactive).
Turning to `CCN(CC)S(=O)(=O)c1cc(C(=O)Nc2ccccn2)ccc1C`, the activation is 49.3% (inactive).
For `CCn1c(COc2ccc(OC)cc2)nnc1SCC(=O)Nc1cc(OC)ccc1OC`, the activation is -13.5% (inactive).
Consider `Cc1ccc(-n2nc3cc(Cl)c(NC(=O)c4ccco4)cc3n2)cc1`, for which the activation was 70.4% (active).
The value for `c1ccc(-c2nnc3n2NC(c2ccc4c(c2)OCO4)S3)cc1` (stereo not drawn) was -14.9% (inactive); that for `COc1ccc(N(C(=O)c2cccnc2)S(=O)(=O)c2ccc3c(c2)n(C)c(=O)n3C)cc1` was -24.3% (inactive); that for `COc1cc(C2C3C(=O)N(c4ccccc4)C(=O)C3ON2c2ccccc2)ccc1O` (stereo not drawn) was 51.7% (active).
On to `Cn1c(=NC(=O)C2CC2)sc2cc(F)cc(F)c21`, for which the activation is -2% (inactive).
Turning to `O=C(Cn1nnc(-c2ccccc2)n1)NCc1ccccc1`, the activation is 8.3% (inactive).
The value for `Cc1nnc(NC(=O)CCC(=O)N2CCC(C)CC2)s1` was 0.2% (inactive).
On to `O=C(COc1cccc(-n2cnnn2)c1)NCCC1=CCCCC1`, for which the activation was -3.3% (inactive).
Regarding `CCOc1nc(-c2ccc(OC)cc2)ccc1-c1noc(-c2cc(OC)c(OC)c(OC)c2)n1`, the activation is -8.3% (inactive).
Turning to `O=C(NCCCN1CCOCC1)c1cc(-c2ccc(Cl)cc2)on1`, the activation was -2.4% (inactive).
With `COc1ccc(CCNC(=O)CSc2nc(C)nc3c2oc2ccccc23)cc1OC`, the activation is 27.4% (inactive).
In the case of `COc1ccc(NC(=O)c2ccc(OC)cc2)cc1`, the activation was 30.5% (inactive).
Turning to `CN(C(=O)c1ccccn1)c1nnc(-c2ccccn2)s1`, the activation was 56.6% (active).
The value for `Cc1cccc(NC(=O)c2ccccc2NC(=O)C(C)(C)C)n1` was -22.9% (inactive); that for `CC(=O)Oc1ccc(C)cc1N1C(=O)c2ccc(C(=O)O)cc2C1=O` was -0.3% (inactive).
On to `COc1cc(N=Cc2c(O)[nH]c3ccccc23)cc(OC)c1OC`, for which the activation is -0.5% (inactive).
As for `Cc1cc(N2C(=O)C(=O)/C(=C(/O)c3ccccc3)C2c2cccc(Br)c2)no1` (stereo not drawn), the activation was 2.6% (inactive).
For the compound `CCOC(=O)c1cc(-c2nnc(-c3cc(OC)c(OC)c(OC)c3)o2)c(C)nc1C`, the activation is -11% (inactive).
`Cc1ccsc1-c1nc(CSCC(=O)NCCN2CCCC2)c(C)o1`: the activation is 3.6% (inactive).
For the compound `O=C(O)[C@@H]1CCCN1c1ncnc2sc3c(c12)CCC3`, the activation is -13.4% (inactive).
With `N#C/C=C1\Sc2ccccc2C(=O)N1CC(=O)N1CCN(S(=O)(=O)c2ccccc2)CC1`, the activation is 53.6% (active).
On to `CCOC(=O)C1CCCCN1Cc1ccc(OC)c(OC)c1OC` (stereo not drawn), for which the activation was -21.3% (inactive).
Turning to `O=C(Cn1cnc2c(cnn2-c2ccccc2)c1=O)NCc1ccccc1`, the activation was 70.3% (active).
For the compound `CCOC(=O)CSc1nnc(CNc2nc(-c3ccccc3)cs2)n1C`, the activation was 11.1% (inactive).
On to `CCCc1[nH]nc2c1C(c1ccc(Br)s1)C(C#N)=C(N)O2` (stereo not drawn), for which the activation was 15.9% (inactive).

These data come from PubChem BioAssay AID522 (The Scripps Research Institute Molecular Screening Center, 2006).
